From ChEMBL document CHEMBL4311989, “Anti-hepatitis-C virus activity and QSAR study of certain thiazolidinone and thiazolotriazine derivatives as potential NS5B polymerase inhibitors” (Eur J Med Chem, 2019)

Assays:
[1] = tested on: Hepatitis C virus; test: Antiviral activity against HCV genotype 1a infected in human Huh7.5 cells assessed as reduction in viral replication by measuring HCV core antigen level by ELISA; assay type: functional, organism-based, Hepacivirus hominis; details: subtype 1a
In short: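 HCV GT1a replication in Huh-7.5 human hepatoma cells; HCV core protein quantified by core antigen ELISA per kit instructions. EC50 taken as concentration reducing HCV replication by 50%, with VCH-759 as reference.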

[2] = target: RNA-directed RNA polymerase (Hepacivirus hominis, UniProt O39930); test: Inhibition of recombinant HCV genotype 1a NS5B polymerase coincubated with HCV international ribosome entry site template sequence containing nucleotide residues 21-371 of HCV 5'-untranslated Escherichia coli DNA polymerase I region incubated for 3 hrs by scintillation/luminescence counter method; design: species or system Hepatitis C virus subtype 1a
In short: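 Recombinant GT1a NS5B RdRp, […] (GenBank AF356827), used at 0.26 ug/well; VCH-759 as non-nucleoside positive control; IC50 determined.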

[3] = target: RNA-directed RNA polymerase (Hepacivirus hominis) (UniProt O39930); test: Potency index, ratio of VCH-759 IC50 to compound IC50 for HCV genotype 1a recombinant NS5B polymerase coincubated with HCV international ribosome entry site template sequence containing nucleotide residues 21-371 of HCV 5'-untranslated Escherichia coli DNA polymerase I region; details: Hepatitis C virus subtype 1a
[4] = Cytotoxicity against human THLE2 cells assessed as reduction in cell viability incubated for 24 hrs by MTT assay; assay type: cell-based, THLE-2
In short: (§1)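 Transformed normal human cells (THLE-2 liver epithelial; RPTEC/TERT1 proximal tubular epithelial) exposed to compound; viability read by MTT reduction to formazan. CC50 defined as concentration reducing cell viability by 50%; VCH-759 run as reference.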

[5] = Cytotoxicity against human RPTEC/TERT1 cells assessed as reduction in cell viability incubated for 24 hrs by MTT assay; assay type: cell-based; in short: as §1
[6] = Selectivity index, ratio of CC50 for human THLE2 cells to EC50 for HCV infected in human Huh7.5 cells; assay type: toxicity, cell-based; details: THLE2 cells (CC50) and HCV-infected Huh7.5 cells (EC50)
In short: (§2)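 SI computed as CC50 on THLE-2 or RPTEC/TERT1 (MTT viability) divided by EC50 from HCV-infected Huh7.5 cells (core antigen ELISA).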

[7] = Selectivity index, ratio of CC50 for human RPTEC/TERT1 cells to EC50 for HCV infected in human Huh7.5 cells; assay type: toxicity, cell-based; details: read-out: Ratio CC50/EC50; in short: as §2

SMILES | EC50 [1] [µM] | IC50 [2] [µM] | also measured
COc1ccc(NC(=O)CN2C(=O)S/C(=C\c3ccccc3Cl)C2=O)cc1 | 11 | 1.2 | –
O=C(CN1C(=O)S/C(=C\c2ccc(F)cc2)C1=O)Nc1ccc(Cl)cc1 | 16.9 | 0.1 | Ratio IC50 [3]: 1 to 2
O=c1/c(=C\c2ccc(Cl)cc2)sc2n1CN(c1ccc(Cl)cc1)CN=2 | 10.8 | 1.82 | –
COc1ccc(NC(=O)CN2C(=O)S/C(=C\c3ccc(F)cc3)C2=O)cc1 | 10.8 | 0.39 | –
O=C(C/N=C1/S/C(=C\c2ccccc2)C(=O)N1c1ccccc1)Nc1ccccc1 | 8.98 | 0.76 | –
O=c1/c(=C\c2ccc(F)cc2)sc2n1CN(c1ccc(Cl)cc1)CN=2 | 6.58 | 0.2 | –
COc1ccc(N2CN=c3s/c(=C/c4ccc(Cl)cc4Cl)c(=O)n3C2)cc1 | 13.2 | 0.22 | –
COc1ccc(N2CN=c3s/c(=C/c4ccc(F)cc4)c(=O)n3C2)cc1 | 40.1 | 0.07 | Ratio IC50 [3]: 1 to 2
CC1CCC(C(=O)N(c2cc(-c3ccccc3)sc2C(=O)O)C2CCC(O)CC2)CC1 (configuration not stated) [VCH-759] | 5.29 | 0.14 | CC50 at 24 h [4]: 61.8 µM; CC50 at 24 h [5]: 81.3 µM; selectivity ratio [6]: 11.7; selectivity ratio [7]: 15.4
COc1ccc(N2CN=c3s/c(=C/c4ccccc4)c(=O)n3C2)cc1 | 10.8 | 0.75 | –
O=c1/c(=C\c2ccccc2)sc2n1CN(c1ccc(Cl)cc1)CN=2 | 19.3 | 0.49 | –
COc1ccc(NC(=O)CN2C(=O)S/C(=C\c3ccccc3)C2=O)cc1 | 10.6 | 0.45 | –
COc1ccc(/C=c2/sc3n(c2=O)CN(c2ccccc2)CN=3)cc1 | 12.6 | 0.2 | –
O=C(CN1C(=O)S/C(=C\c2ccc(Cl)cc2Cl)C1=O)Nc1ccccc1 | 10.8 | 0.44 | –
COc1ccc(/C=c2/sc3n(c2=O)CN(c2ccc(OC)cc2)CN=3)cc1 | 9.54 | 0.54 | –
O=C(CN1C(=O)S/C(=C\c2ccc(F)cc2)C1=O)Nc1ccccc1 | 8.4 | 0.14 | –
O=c1/c(=C\c2ccccc2)sc2n1CN(c1ccccc1)CN=2 | 13.3 | 0.62 | –
COc1ccc(N2CN=c3s/c(=C/c4ccccc4Cl)c(=O)n3C2)cc1 | 13.5 | 1.26 | –
O=c1/c(=C\c2ccccc2Cl)sc2n1CN(c1ccccc1)CN=2 | 30.7 | 0.43 | –
O=C(CN1C(=O)S/C(=C\c2ccccc2Cl)C1=O)Nc1ccccc1 | 3.8 | 0.035 | CC50 at 24 h [4]: 103 µM; CC50 at 24 h [5]: 161 µM; selectivity ratio [6]: 27; selectivity ratio [7]: 42.5; Ratio IC50 [3]: 4

SMILES | EC50 [1] [µM] | IC50 [2] [µM] | also measured
O=C(CN1C(=O)S/C(=C\c2ccccc2)C1=O)Nc1ccccc1 | 19.6 | 4.8 | –
O=C(CN1C(=O)S/C(=C\c2ccccc2)C1=O)Nc1ccc(Cl)cc1 | 16.7 | 0.14 | –
COc1ccc(NC(=O)CN2C(=O)S/C(=C\c3ccc(Cl)cc3)C2=O)cc1 | 43.9 | 0.37 | –
O=c1/c(=C\c2ccc(Cl)cc2Cl)sc2n1CN(c1ccc(Cl)cc1)CN=2 | 9.5 | 0.54 | –
O=C(CN1C(=O)S/C(=C\c2ccccc2Cl)C1=O)Nc1ccc(Cl)cc1 | 6.47 | 2.99 | –
COc1ccc(/C=c2/sc3n(c2=O)CN(c2ccc(Cl)cc2)CN=3)cc1 | 24.3 | 0.99 | –
COc1ccc(/C=C2\SC(=O)N(CC(=O)Nc3ccc(OC)cc3)C2=O)cc1 | 19.6 | 0.78 | –
COc1ccc(N2CN=c3s/c(=C/c4ccc(Cl)cc4)c(=O)n3C2)cc1 | 10.3 | 3.53 | –
N=C1S/C(=C\c2ccccc2)C(=O)N1c1ccccc1 | 11.1 | 0.58 | –
O=C(CN1C(=O)S/C(=C\c2ccc(Cl)cc2)C1=O)Nc1ccccc1 | 11.1 | 0.085 | Ratio IC50 [3]: 1 to 2
O=c1/c(=C\c2ccc(F)cc2)sc2n1CN(c1ccccc1)CN=2 | 18.7 | 2.2 | –
COc1ccc(/C=C2\SC(=O)N(CC(=O)Nc3ccccc3)C2=O)cc1 | 11.6 | 0.25 | –
O=c1/c(=C\c2ccc(Cl)cc2)sc2n1CN(c1ccccc1)CN=2 | 10.9 | 0.12 | Ratio IC50 [3]: 1 to 2
O=C(CN1C(=O)S/C(=C\c2ccc(Cl)cc2)C1=O)Nc1ccc(Cl)cc1 | 7.8 | 0.21 | –
O=C(CN1C(=O)S/C(=C\c2ccc(Cl)cc2Cl)C1=O)Nc1ccc(Cl)cc1 | 44 | 5.12 | –
O=c1/c(=C\c2ccc(Cl)cc2Cl)sc2n1CN(c1ccccc1)CN=2 | 14.5 | 1.37 | –
COc1ccc(/C=C2\SC(=O)N(CC(=O)Nc3ccc(Cl)cc3)C2=O)cc1 | 7.93 | 0.28 | –
O=c1/c(=C\c2ccccc2Cl)sc2n1CN(c1ccc(Cl)cc1)CN=2 | 13.8 | 0.09 | Ratio IC50 [3]: 1 to 2
COc1ccc(NC(=O)CN2C(=O)S/C(=C\c3ccc(Cl)cc3Cl)C2=O)cc1 | 43.9 | 0.32 | –
